{"source": "ChEMBL document CHEMBL2074053", "about": "“Modified jatrophane diterpenes as modulators of multidrug resistance from Euphorbia dendroides L” (Bioorg Med Chem, 2003)", "type_in_all_cases": "functional, cell-based", "settings_in_all_cases": "k562/r7, 5 µM", "key": {"[1]": {"molecular_target": "T1, ATP-dependent translocase ABCB1 (Homo sapiens, UniProt P08183)", "T1 sequence (P08183 whole entry)": "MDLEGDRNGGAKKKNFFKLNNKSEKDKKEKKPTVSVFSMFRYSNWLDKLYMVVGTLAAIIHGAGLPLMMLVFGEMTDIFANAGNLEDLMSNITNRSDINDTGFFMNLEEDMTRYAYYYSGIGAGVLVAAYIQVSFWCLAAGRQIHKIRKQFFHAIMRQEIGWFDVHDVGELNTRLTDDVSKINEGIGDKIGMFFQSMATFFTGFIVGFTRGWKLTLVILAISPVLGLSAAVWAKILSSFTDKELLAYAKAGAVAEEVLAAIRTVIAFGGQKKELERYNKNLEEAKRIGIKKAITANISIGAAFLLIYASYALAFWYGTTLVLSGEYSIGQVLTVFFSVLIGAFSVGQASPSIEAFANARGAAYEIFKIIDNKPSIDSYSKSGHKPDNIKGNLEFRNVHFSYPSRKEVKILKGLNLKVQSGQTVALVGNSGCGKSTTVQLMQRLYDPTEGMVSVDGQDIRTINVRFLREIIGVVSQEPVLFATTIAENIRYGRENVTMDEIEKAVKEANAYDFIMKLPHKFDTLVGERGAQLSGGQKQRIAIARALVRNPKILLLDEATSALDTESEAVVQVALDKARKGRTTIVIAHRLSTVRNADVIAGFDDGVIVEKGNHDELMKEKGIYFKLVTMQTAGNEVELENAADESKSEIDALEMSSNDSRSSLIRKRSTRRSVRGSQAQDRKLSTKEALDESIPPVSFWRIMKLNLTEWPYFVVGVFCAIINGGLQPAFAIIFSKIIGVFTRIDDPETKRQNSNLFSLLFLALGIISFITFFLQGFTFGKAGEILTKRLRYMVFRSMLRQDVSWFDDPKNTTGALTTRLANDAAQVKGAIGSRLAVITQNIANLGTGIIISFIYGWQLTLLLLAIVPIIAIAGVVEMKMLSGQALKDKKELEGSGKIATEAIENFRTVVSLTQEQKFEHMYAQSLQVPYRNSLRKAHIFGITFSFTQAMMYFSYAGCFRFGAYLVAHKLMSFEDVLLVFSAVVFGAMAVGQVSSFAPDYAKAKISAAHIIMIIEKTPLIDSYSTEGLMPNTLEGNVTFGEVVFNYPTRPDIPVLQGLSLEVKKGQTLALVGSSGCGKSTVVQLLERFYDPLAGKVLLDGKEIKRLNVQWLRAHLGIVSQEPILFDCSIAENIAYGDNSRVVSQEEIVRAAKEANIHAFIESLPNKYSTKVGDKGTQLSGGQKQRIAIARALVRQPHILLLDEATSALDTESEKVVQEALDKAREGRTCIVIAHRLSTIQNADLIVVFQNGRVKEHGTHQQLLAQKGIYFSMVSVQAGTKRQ", "experiment": "TP_TRANSPORTER: inhibition of Daunomycin efflux (Daunomycin: 10 uM, Terracinolide L: 5 uM) in K562/R7 cells", "in_short": "(§1)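 Cells washed twice in ice-cold PBS and held on ice. Intracellular daunomycin read by flow cytometry. Efflux inhibition is the fluorescence shift relative to 2 µM cyclosporin A as positive control. Duplicates, at least three separate experiments.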"}, "[2]": {"molecular_target": "T1, ATP-dependent translocase ABCB1", "experiment": "TP_TRANSPORTER: inhibition of Daunomycin efflux (Daunomycin: 10 uM, Terracinolide C: 5 uM) in K562/R7 cells", "in_short": "as §1"}, "[3]": {"molecular_target": "T1, ATP-dependent translocase ABCB1", "experiment": "TP_TRANSPORTER: inhibition of Daunomycin efflux (Daunomycin: 10 uM, 13alpha-OH Terracinolide G: 5 uM) in K562/R7 cells", "in_short": "as §1"}, "[4]": {"molecular_target": "T1, ATP-dependent translocase ABCB1", "experiment": "TP_TRANSPORTER: inhibition of Daunomycin efflux (Daunomycin: 10 uM, Terracinolide B: 5 uM) in K562/R7 cells", "in_short": "as §1"}, "[5]": {"molecular_target": "T1, ATP-dependent translocase ABCB1", "experiment": "TP_TRANSPORTER: inhibition of Daunomycin efflux (Daunomycin: 10 uM, Epiabeodendroidin F: 5 uM) in K562/R7 cells", "in_short": "as §1"}, "[6]": {"molecular_target": "T1, ATP-dependent translocase ABCB1", "experiment": "TP_TRANSPORTER: inhibition of Daunomycin efflux (Daunomycin: 10 uM, 13alpha-OH Terracinolide B: 5 uM) in K562/R7 cells", "in_short": "as §1"}, "[7]": {"molecular_target": "T1, ATP-dependent translocase ABCB1", "experiment": "TP_TRANSPORTER: inhibition of Daunomycin efflux (Daunomycin: 10 uM, Terracinolide K: 5 uM) in K562/R7 cells", "in_short": "as §1"}}, "data": [{"smiles": "CC(=O)O[C@H]1[C@@H](OC(C)=O)C(C)(C)/C=C/[C@H](C)C(=O)[C@@]2(OC(C)=O)C[C@@](C)(O)[C@H](OC(C)=O)[C@@H]2[C@H]2OC(=O)CC[C@@]2(OC(=O)C(C)C)[C@@H]1OC(=O)C(C)C", "values": [{"measurement": "Activity", "setting": "[1]", "result": "is not an inhibitor [-]"}]}, {"smiles": "CC(=O)O[C@H]1[C@@H](OC(C)=O)C(C)(C)/C=C/[C@H](C)C(=O)[C@@]2(OC(C)=O)C[C@@](C)(OC(C)=O)[C@H](O)[C@@H]2[C@H]2OC(=O)CC[C@@]2(OC(C)=O)[C@@H]1OC(=O)C(C)C", "note": "[TERRACINOLIDE C]", "values": [{"measurement": "Activity", "setting": "[2]", "result": "inhibitor [+]"}]}, {"smiles": "CC(=O)O[C@H]1[C@@H](OC(C)=O)C(C)(C)/C=C/[C@@](C)(O)C(=O)[C@@]2(O)C[C@@](C)(OC(C)=O)[C@H](OC(C)=O)[C@@H]2[C@H]2OC(=O)CC[C@@]2(OC(C)=O)[C@@H]1OC(=O)C(C)C", "values": [{"measurement": "Activity", "setting": "[3]", "result": "inhibitor [+]"}]}, {"smiles": "CC(=O)O[C@H]1[C@@H](OC(C)=O)C(C)(C)/C=C/[C@H](C)C(=O)[C@@]2(OC(C)=O)C[C@@](C)(OC(C)=O)[C@H](OC(C)=O)[C@@H]2[C@H]2OC(=O)CC[C@@]2(OC(C)=O)[C@H]1OC(=O)C(C)C", "note": "[TERRACINOLIDE B]", "values": [{"measurement": "Activity", "setting": "[4]", "result": "inhibitor [+]"}]}, {"smiles": "C=C1[C@H](OC(=O)c2ccccc2)[C@@H](OC(C)=O)[C@@H](OC(C)=O)C(C)(C)/C=C/[C@H](C)[C@]2(O)C[C@@](C)(O)[C@H](OC(C)=O)[C@@H](C2=O)[C@H]1OC(=O)C(C)C", "note": "[EPIABEODENDROIDIN F]", "values": [{"measurement": "Activity", "setting": "[5]", "result": "inhibitor [+]"}]}, {"smiles": "CC(=O)O[C@H]1[C@@H](OC(C)=O)C(C)(C)/C=C/[C@@](C)(O)C(=O)[C@@]2(OC(C)=O)C[C@@](C)(OC(C)=O)[C@H](OC(C)=O)[C@@H]2[C@H]2OC(=O)CC[C@@]2(OC(C)=O)[C@@H]1OC(=O)C(C)C", "values": [{"measurement": "Activity", "setting": "[6]", "result": "inhibitor [+]"}]}, {"smiles": "CC(=O)O[C@H]1[C@@H](OC(C)=O)C(C)(C)/C=C/[C@H](C)C(=O)[C@@]2(OC(C)=O)C[C@@](C)(O)[C@H](OC(C)=O)[C@@H]2[C@H]2OC(=O)CC[C@@]2(OC(C)=O)[C@@H]1OC(=O)C(C)C", "note": "[TERRACINOLIDE K]", "values": [{"measurement": "Activity", "setting": "[7]", "result": "inhibitor [+]"}]}]}
